“And” between values parts separate entries of the source, which are not always exact repeats. Equal values may be shown once. The source made the active and inactive calls. No cut-off for these calls is given here.

Results on ten compounds are retold here after ChEMBL document CHEMBL1122710, “6-Methylangelicins: a new series of potential photochemotherapeutic agents for the treatment of psoriasis” (J Med Chem, 1984).

Data set [1] is described as follows: Percentage of clearance of psoriatic lesions by the compound at dose of 4 J/cm e2 ultraviolet-A radiation. In kind it is ADME, organism-based. The settings on record: in vivo. In a few lines:
(§1)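 Psoriasis patients, with 4×4 cm skin areas per treatment. Ethanolic solution (0.1% w/v) is applied topically to 5 μg/cm² and left to evaporate. After 20 min, the area is irradiated with a UV-A fluorescent PUVA lamp. Starting dose is 2.5 J/cm², increased up to 13 J/cm² by skin tolerance. Control areas get compound without UV-A, or UV-A alone.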

The nature of data set [2]: Percentage of clearance of psoriatic lesions by the compound at dose of 6 J/cm e2 ultraviolet-A radiation. The settings on record: in vivo. In kind it is ADME, organism-based. In a few lines: as §1
Data set [3] in a line: Percentage of clearance of psoriatic lesions by the compound at dose of 8 J/cm e2 ultraviolet-A radiation. In kind it is ADME, organism-based. Conditions: in vivo. In a few lines: as §1
A short description of data set [4]: Percentage of clearance of psoriatic lesions by 8-methoxypsoralen (8-MOP) for comparison at dose of 10 J/cm e2 ultraviolet-A radiation. The format is ADME, organism-based. The settings on record: in vivo. In outline:
as §1

Data set [5] can be described thus: Percentage of clearance of psoriatic lesions by 8-methoxypsoralen (8-MOP) for comparison at dose of 6 J/cm e2 ultraviolet-A radiation. The format is ADME, organism-based. The settings on record: in vivo. In a few lines: as §1
Data set [6] can be described thus: Percentage of clearance of psoriatic lesions by 8-methoxypsoralen (8-MOP) for comparison at dose of 8 J/cm e2 ultraviolet-A radiation. The format is ADME, organism-based. The settings on record: in vivo. In a few lines:
as §1

The test system of data set [7] is Nucleic Acid. As to the kind of experiment: (§2) Compound was evaluated for the association constant to an isolated site of DNA. The format is nucleic-acid assay. Details: unit not given here. The settings on record: Bos taurus.
In data set [8] the test system is Nucleic Acid. As to the kind of experiment: Compound was evaluated for the binding parameter by determining the number of nucleotides occluded by a bound angelicin (n). In kind it is nucleic-acid assay. Conditions: Bos taurus.
Data set [9] deals with Nucleic Acid. As to the kind of experiment: (§3) Compound was evaluated for the frequency of the binding site that is the number of molecules bound to every nucleotide (1/n). The format is nucleic-acid assay. Conditions: Bos taurus.
The test system of data set [10] is Nucleic Acid. As to the kind of experiment: Compound was evaluated for the binding parameter by determining rate constant. The format is nucleic-acid assay. The settings on record: Bos taurus.
For data set [11], the species on record is Homo sapiens. The experiment in a line: Number of treatments at dose of 10 J/cm e2 ultraviolet-A radiation. The format is functional. In a few lines: as §1
For data set [12], the species on record is Homo sapiens. The experiment in a line: Number of treatments at dose of 4 J/cm e2 ultraviolet-A radiation (patient). The format is functional. In outline:
as §1

For data set [13], the species on record is Homo sapiens. As to the kind of experiment: (§4) Number of treatments at dose of 6 J/cm e2 ultraviolet-A radiation. The format is functional. In outline:
as §1

The species named for data set [14] is Homo sapiens. As to the kind of experiment: Number of treatments at dose of 8 J/cm e2 ultraviolet-A radiation. In kind it is functional. In outline:
as §1

For data set [15], the species on record is Homo sapiens. As to the kind of experiment: Pigmentation capacity at dose of 6 J/cm e2 ultraviolet-A radiation in patient; + = moderate. The format is functional, organism-based. In a few lines:
as §1

The species named for data set [16] is Homo sapiens. The experiment in a line: Erythema induction by the compound at dose of 10 J/cm e2 ultraviolet-A radiation in patient; - = absent. The format is functional, organism-based. In a few lines:
as §1

The species named for data set [17] is Homo sapiens. As to the kind of experiment: Erythema induction by the compound at dose of 4 J/cm e2 ultraviolet-A radiation in patient; - = absent. The format is functional, organism-based. In outline: as §1
Data set [18] is filed under the species Homo sapiens. As to the kind of experiment: Erythema induction by the compound at dose of 6 J/cm e2 ultraviolet-A radiation in patient; - = absent. In kind it is functional, organism-based. In outline: as §1
Data set [19] is filed under the species Homo sapiens. As to the kind of experiment: Erythema induction by the compound at dose of 8 J/cm e2 ultraviolet-A radiation in patient; - = absent. The format is functional, organism-based. In a few lines: as §1
For data set [20], the species on record is Homo sapiens. The experiment in a line: Pigmentation capacity of 8-methoxypsoralen (8-MOP) for comparison at dose of 10 J/cm e2 ultraviolet-A radiation in patient; +=moderate. The format is functional, organism-based. In outline: as §1
The species entered for data set [21] is Homo sapiens. The experiment in a line: Pigmentation capacity of 8-methoxypsoralen (8-MOP) for comparison at dose of 4 J/cm e2 ultraviolet-A radiation in patient; - = absent. In kind it is functional, organism-based. In outline:
as §1

Data set [22] is filed under the species Homo sapiens. The experiment in a line: Pigmentation capacity of 8-methoxypsoralen (8-MOP) for comparison at dose of 6 J/cm e2 ultraviolet-A radiation in patient; + = moderate. The format is functional, organism-based. In outline:
as §1

For data set [23], the species on record is Homo sapiens. The experiment in a line: Pigmentation capacity of 8-methoxypsoralen (8-MOP) for comparison at dose of 8 J/cm e2 ultraviolet-A radiation in patient; +=moderate. The format is functional, organism-based. In a few lines:
as §1

The species entered for data set [24] is Homo sapiens. The data set is described as §4. The format is functional. In a few lines: as §1
The source holds these as a separate data set.

For a further data set, the species on record is Mus musculus. As to the kind of experiment: Compound was evaluated for 50% inhibition of DNA synthesis in Ehrlich ascites tumor cells by irradiation (365 nM) at 1.9 x 10e -5M incubated with [3H]thymidine at 37 degree C (p 0.05). The format is functional. In a few lines:
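Ehrlich ascites tumor cells (2×10^7 cells/mL in Hanks' solution) are irradiated on ice with the compound present, using an HPW 125 lamp at 20 cm. 2×10^6 cells are then pulsed with 1 μCi [3H]thymidine for 15 min at 37 °C. TCA-insoluble counts are taken as % of untreated controls, at least duplicates per dose. UV-A dose for 50% inhibition is derived by probit analysis.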

Data set [25] is described as follows: Percentage of clearance of psoriatic lesions by the compound at dose of 10 J/cm e2 ultraviolet-A radiation. Conditions: in vivo. In kind it is ADME, organism-based. In a few lines: as §1
The species entered for data set [26] is Homo sapiens. The experiment in a line: Erythema induction by 8-methoxypsoralen (8-MOP) for comparison at dose of 8 J/cm e2 ultraviolet-A radiation in patient, +=moderate. The format is functional, organism-based. In outline:
as §1

For data set [27], the species on record is Bos taurus. The description is as §3.
The species named for data set [28] is Bos taurus. The data set is described as §2.
A short description of data set [29]: Percentage of clearance of psoriatic lesions by the compound at dose of 9 J/cm e2 ultraviolet-A radiation. The format is ADME, organism-based. The settings on record: in vivo. In outline: as §1
Data set [30] can be described thus: Percentage of clearance of psoriatic lesions by 8-methoxypsoralen (8-MOP) for comparison at dose of 9 J/cm e2 ultraviolet-A radiation. Conditions: in vivo. The format is ADME, organism-based. In outline:
as §1

The species entered for data set [31] is Homo sapiens. As to the kind of experiment: Number of treatments at dose of 9 J/cm e2 ultraviolet-A radiation. The format is functional. In a few lines:
as §1

For data set [32], the species on record is Homo sapiens. As to the kind of experiment: Pigmentation capacity at dose of 8 J/cm e2 ultraviolet-A radiation in patient; + = moderate. The format is functional, organism-based. In a few lines:
as §1

Data set [33] is filed under the species Homo sapiens. As to the kind of experiment: Pigmentation capacity at dose of 9 J/cm e2 ultraviolet-A radiation in patient; + = moderate. The format is functional, organism-based. In a few lines:
as §1

Data set [34] is filed under the species Homo sapiens. The experiment in a line: Erythema induction by the compound at dose of 9 J/cm e2 ultraviolet-A radiation in patient; - = absent. In kind it is functional, organism-based. In outline: as §1

For the compound `Cc1cc(=O)oc2c1cc(C)c1occ(C)c12`, the Lesion_Clearance is 95% in data set [1]; 100% in data set [2]; 100% in [3]; 90% in data set [4]; 80% and 85% in data set [5]; 75% in data set [6]. The Lesion_Clearance in data set [25] is 90%. The K with Nucleic Acid [7] is 10100. The Activity stood at 11 in the data set on Nucleic Acid [8]; 0.091 in the data set with Nucleic Acid [9]; 15 in the data set listed under Homo sapiens [11]; 11 in the data set filed under Homo sapiens [12]; 9 in the data set filed under Homo sapiens [13]; 11 in the data set filed under Homo sapiens [14]. For the same compound, the Activity in the data set filed under Homo sapiens [24] was found to be 9. Besides, the Rate constant in the data set with Nucleic Acid [10] was 0.133 min⁻¹. Moreover, the Pigmentation capacity entry in the data set filed under Homo sapiens [15], in the data set listed under Homo sapiens [20], in the data set filed under Homo sapiens [22] and in the data set filed under Homo sapiens [23] was “moderate” each time. The Erythema induction result in the data set listed under Homo sapiens [16], in the data set listed under Homo sapiens [17], in the data set filed under Homo sapiens [18] and in the data set listed under Homo sapiens [19] was “inactive” throughout. In addition, in the data set listed under Homo sapiens [21], the Pigmentation capacity entry is “inactive”. In the data set filed under Mus musculus, this compound yielded an ID50 of 6e+16 quanta. Also, the Erythema induction result in the data set listed under Homo sapiens [26] is reported as “moderate”.

`Cc1c(C)c2occc2c2oc(=O)ccc12` showed an ID50 in the data set filed under Mus musculus of 3e+19 quanta.

In the data set on Nucleic Acid [7], `O=c1ccc2ccc3occc3c2o1` [ANGELICIN] returned a K of 560. Besides, the Activity in the data set on Nucleic Acid [8] turned out to be 15.9; in the data set with Nucleic Acid [9], 0.063. Moreover, the Rate constant in the data set on Nucleic Acid [10] amounted to 0.011 min⁻¹. The compound further gave an ID50 in the data set filed under Mus musculus of 2.5e+19 quanta.

As to `Cc1cc2c(o1)c(C)c(C)c1ccc(=O)oc12`, the K in the data set on Nucleic Acid [7] was found to be 3730. In addition, the Activity in the data set on Nucleic Acid [8] amounted to 14.3; in the data set on Nucleic Acid [9], 0.07. The compound further returned a Rate constant in the data set on Nucleic Acid [10] of 0.023 min⁻¹. The same compound gave an ID50 in the data set filed under Mus musculus of 3e+19 quanta.

`Cc1cc2ccc(=O)oc2c2ccoc12`: the Activity in the data set filed under Bos taurus [27] worked out at 0.048; in the data set with Nucleic Acid [8] it was 20.8. Besides, in the data set filed under Bos taurus [28], the K turned out to be 925. Besides, the Rate constant with Nucleic Acid [10] is 0.036 min⁻¹. Moreover, the ID50 in the data set filed under Mus musculus stood at 2.63e+19 quanta.

Take `Cc1cc2c(o1)c(C)cc1ccc(=O)oc12`: the K in the data set with Nucleic Acid [7] amounted to 1980. Besides, the Activity with Nucleic Acid [8] came out at 12.8; in the data set on Nucleic Acid [9], 0.078. In the data set on Nucleic Acid [10], this compound had a Rate constant of 0.03 min⁻¹. This compound also had an ID50 in the data set listed under Mus musculus of 1.19e+19 quanta.

`Cc1cc2ccc(=O)oc2c2c(C)coc12`: the Lesion_Clearance is 100% in data set [3], 90% in data set [29], 85% in [6] and 70% in data set [30]. In the data set with Nucleic Acid [7], this compound returned a K of 6300. The Activity with Nucleic Acid [8] worked out at 16.4; in the data set on Nucleic Acid [9] it was 0.061; in the data set filed under Homo sapiens [14], 15; in the data set listed under Homo sapiens [31], 15. The compound further had a Rate constant in the data set with Nucleic Acid [10] of 0.099 min⁻¹. The Pigmentation capacity result in the data set listed under Homo sapiens [32] and in the data set listed under Homo sapiens [33] was “moderate” each time. Also, the Erythema induction result in the data set listed under Homo sapiens [19] and in the data set filed under Homo sapiens [34] was “inactive” throughout. In the data set listed under Mus musculus, this compound returned an ID50 of 2.2e+18 quanta.

Compound `COc1c2occc2cc2ccc(=O)oc12` [METHOXSALEN] gave a K in the data set with Nucleic Acid [7] of 736. Further, the Activity in the data set with Nucleic Acid [8] was determined as 7.81; in the data set on Nucleic Acid [9] it was 0.128. The Rate constant in the data set on Nucleic Acid [10] turned out to be 0.031 min⁻¹. The ID50 in the data set filed under Mus musculus was 1.38e+19 quanta.

The compound `Cc1cc(=O)oc2c1cc(C)c1occc12` came in with a K in the data set with Nucleic Acid [7] of 2990. For the same compound, the Activity with Nucleic Acid [8] amounted to 15.9; with Nucleic Acid [9], 0.063. Also, the Rate constant in the data set on Nucleic Acid [10] came to 0.0523 min⁻¹. In the data set listed under Mus musculus, this compound yielded an ID50 of 4e+18 quanta.

In turn, `Cc1cc2c(o1)c(C)cc1c(C)cc(=O)oc12` displayed a K with Nucleic Acid [7] of 3310. In addition, the results for the Activity in the data set with Nucleic Acid [8] and in the data set on Nucleic Acid [9] were 22.2 and 0.045, respectively. In addition, in the data set with Nucleic Acid [10], the Rate constant was 0.0702 min⁻¹. In addition, the ID50 in the data set filed under Mus musculus was determined as 3.87e+18 quanta.
